Active and inactive are the calls of the source. The calls are words filed in the database; no cut-off is given here.
Tests used:
[1] = biological target: T1, Fructose-1,6-bisphosphatase 1 (Homo sapiens, UniProt P09467); assay: Inhibition of human FBPase expressed in Escherichia coli BL21 (DE3) using FBP as substrate incubated for 5 mins by malachite green dye based spectrophotometry
T1 sequence (P09467 whole entry): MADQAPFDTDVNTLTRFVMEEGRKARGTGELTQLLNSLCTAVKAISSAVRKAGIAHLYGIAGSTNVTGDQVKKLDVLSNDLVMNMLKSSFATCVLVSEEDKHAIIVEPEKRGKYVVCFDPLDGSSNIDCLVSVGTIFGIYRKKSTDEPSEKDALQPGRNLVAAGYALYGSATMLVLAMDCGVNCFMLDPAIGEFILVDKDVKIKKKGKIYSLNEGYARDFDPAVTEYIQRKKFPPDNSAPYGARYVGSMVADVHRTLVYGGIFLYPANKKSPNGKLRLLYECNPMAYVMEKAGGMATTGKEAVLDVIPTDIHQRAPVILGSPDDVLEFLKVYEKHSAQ

[2] = biological target: T2, Fructose-1,6-bisphosphatase 1 (Homo sapiens) (UniProt P09467); assay: Inhibition of human FBPase expressed in Escherichia coli BL21 (DE3) at 500 uM using FBP as substrate incubated for 5 mins by malachite green dye based spectrophotometry relative to control
T2 sequence (whole entry): T1 sequence (P09467 whole entry)

Hepatocyte [3] = assay: Inhibition of glucose production in C57BLKS rat Primary hepatocytes at 400 uM incubated for 3 hrs by glucose assay kit method relative to control; type: functional
Procedure, shortened: (§1)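 Rat primary hepatocytes cultured overnight in DMEM/10% FBS, then pretreated with compounds for 3 h in fresh medium. Switched to glucose-free DMEM with 2 mM sodium pyruvate, 20 mM sodium lactate and compound for 3 h. Medium glucose measured with a kit and normalized to BCA protein. Pathological arm adds 1 µM dexamethasone plus 200 µM cAMP for 3 h. Means ± SEM, n=4.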

Hepatocyte [4] = assay: Inhibition of glucose production in cAMP and Dex pre-treated C57BLKS rat Primary hepatocytes incubated for 3 hrs by glucose assay kit method; type: functional, cell-based; procedure, shortened: as §1
Hepatocyte [5] = assay: Inhibition of glucose production in cAMP and Dex pre-treated C57BLKS rat Primary hepatocytes at 1 uM incubated for 3 hrs by glucose assay kit method; type: functional, cell-based; procedure, shortened: as §1
Hepatocyte [6] = assay: Inhibition of glucose production in C57BLKS rat Primary hepatocytes incubated for 3 hrs by glucose assay kit method; type: functional, cell-based; procedure, shortened: as §1
Hepatocyte [7] = assay: Cytotoxicity against C57BLKS rat Primary hepatocytes assessed as cell viability by measuring cellular protein level at 10 to 400 uM by bicinchoninic acid method; type: cell-based
Procedure, shortened: (§2)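 Primary hepatocytes isolated from rat, cultured overnight in DMEM with 10% FBS, then exposed to compounds. Cellular protein per group measured by bicinchoninic acid (BCA) method as a viability control. The same protein values serve to normalize glucose, TG and TC contents. Pathological stimulation where applicable: 1 µM dexamethasone plus 200 µM cAMP, or 25 mM glucose plus 500 nM insulin for 24 h. Means ± SEM, four independent experiments.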

Hepatocyte [8] = assay: Inhibition of lipid accumulation in C57BLKS rat Primary hepatocytes assessed as reduction in insulin and glucose-induced TC level at 25 uM incubated for 24 hrs; type: functional, cell-based
Procedure, shortened: (§3)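 After overnight culture in DMEM, rat primary hepatocytes pretreated with compounds, then held in 25 mM glucose plus 500 nM insulin for 24 h to induce lipid accumulation. Triglyceride and total cholesterol measured with assay kits and normalized to BCA protein. Means ± SEM of four independent experiments.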

Hepatocyte [9] = assay: Inhibition of lipid accumulation in C57BLKS rat Primary hepatocytes assessed as reduction in insulin and glucose-induced TC level incubated for 24 hrs; type: functional, cell-based; procedure, shortened: as §3
[10] = Cytotoxicity against C57BLKS rat Primary hepatocytes assessed as cell viability incubated for 6 hrs by SRB assay; type: cell-based, Hepatocyte; details: read-out: Activity
Procedure, shortened: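 Rat primary hepatocytes under physiological conditions exposed to compounds for 6 h. Viability read by sulforhodamine B staining. Means ± SEM of four independent experiments.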

Hepatocyte [11] = assay: Cytotoxicity against C57BLKS rat Primary hepatocytes assessed as cell viability by measuring cellular protein level at 1 to 100 uM in presence of cAMP and Dex by bicinchoninic acid method; type: cell-based; procedure, shortened: as §2
Hepatocyte [12] = assay: Inhibition of lipid accumulation in C57BLKS rat Primary hepatocytes assessed as reduction in insulin and glucose-induced TG level at 100 uM incubated for 24 hrs; type: functional, cell-based; procedure, shortened: as §3
Hepatocyte [13] = assay: Cytotoxicity against C57BLKS rat Primary hepatocytes assessed as cell viability by measuring cellular protein level at 10 to 100 uM in presence of insulin and glucose by bicinchoninic acid method; type: cell-based; procedure, shortened: as §2
Hepatocyte [14] = assay: Inhibition of lipid accumulation in C57BLKS rat Primary hepatocytes assessed as reduction in insulin and glucose-induced TG level at 25 uM incubated for 24 hrs; type: functional, cell-based; procedure, shortened: as §3

In the case of `CCOC(=O)C(C)(C)Oc1ccc(/C=C/[N+](=O)[O-])c(Cl)c1`, the IC50 [1] is reported as 1800 nM.
For `CCOC(=O)C(C)(C)Oc1cc(/C=C/[N+](=O)[O-])ccc1Cl`, the IC50 [1] was 830 nM.
Compound `CC(=O)C=O` has an inhibition [2] of 19%.
Compound `Nc1ncnc2c1ncn2[C@@H]1O[C@H](COP(=O)(O)O)[C@@H](O)[C@H]1O` [ADENOSINE PHOSPHATE] has an IC50 [1] of 2300 nM.
Work on `CCOC(=O)C(C)(C)Oc1ccc(/C=C/[N+](=O)[O-])cc1Cl` yielded an IC50 [1] of 1600 nM.
In the case of `CCOC(=O)C(C)(C)Oc1ccc(Cl)c(/C=C/[N+](=O)[O-])c1`, the inhibition at 400 µM (Hepatocyte [3]) is reported as 90%, the inhibition (Hepatocyte [4]) is reported as “Dose-dependent effect” and the inhibition (Hepatocyte [5]) is reported as “Active”. For the same compound, the IC50 [1] was 2900 nM, the inhibition (Hepatocyte [6]) was “Dose-dependent effect” and the Activity (Hepatocyte [7]) was “Non-Toxic”. For the same compound, the inhibition (Hepatocyte [8]) was “Active”, the inhibition (Hepatocyte [9]) was “Dose-dependent effect” and the viability at 6 h [10] was > 80%. For the same compound, the Activity (Hepatocyte [11]) was “Non-Toxic”, the inhibition (Hepatocyte [12]) was “inactive” and the Activity (Hepatocyte [13]) was “Non-Toxic”. For the same compound, the inhibition (Hepatocyte [14]) was “Active”.
`CCCCCCCC/C=C(\CCCCCCCC(=O)O)[N+](=O)[O-]` [NITROLEIC ACID] showed an IC50 [1] of 58000 nM.
With `CCOC(=O)C(C)(C)Oc1cccc(/C=C/[N+](=O)[O-])c1` the IC50 [1] was 1000 nM.
With `C=CC(=O)Nc1ccccc1` the inhibition [2] was 17%.
In the case of `O=[N+]([O-])/C=C/c1ccccc1` [(2-NITROVINYL)BENZENE], the IC50 [1] is reported as 3500 nM.
Compound `c1ccc(C2CO2)cc1` (configuration not stated) has an inhibition [2] of 31%.
`COC(=O)/C=C/C(=O)OC` gave an inhibition [2] of 22%.
With `CCOC(=O)C(C)(C)Oc1ccc(Cl)cc1/C=C/[N+](=O)[O-]` the inhibition at 400 µM (Hepatocyte [3]) was 90%, the inhibition (Hepatocyte [4]) was “Dose-dependent effect” and the inhibition (Hepatocyte [5]) was “Active”. For the same compound, the IC50 [1] was 8200 nM, the inhibition (Hepatocyte [6]) was “Dose-dependent effect” and the Activity (Hepatocyte [7]) was “Non-Toxic”. The inhibition (Hepatocyte [8]) was “Active”, the inhibition (Hepatocyte [9]) was “Dose-dependent effect” and the viability at 6 h [10] was > 80%. For the same compound, the Activity (Hepatocyte [11]) was “Non-Toxic”, the inhibition (Hepatocyte [12]) was “inactive” and the Activity (Hepatocyte [13]) was “Non-Toxic”. The inhibition (Hepatocyte [14]) was “Active”.
In the case of `C=C(CC)C(=O)c1ccc(OCC(=O)O)c(Cl)c1Cl`, the inhibition [2] is reported as 56%.
For `O=C1C=CCC1`, the inhibition [2] was 29%.
Work on `O=C/C=C/c1ccccc1` yielded an inhibition [2] of 15%.
Work on `CCOC(=O)C(C)(C)Oc1cc(/C=C/[N+](=O)[O-])ccc1OC(F)F` yielded an IC50 [1] of 1600 nM.
`CCOC(=O)C(C)(C)Oc1ccc(/C=C/[N+](=O)[O-])cc1` gave an IC50 [1] of 3100 nM.
`CCOC(=O)C(C)(C)Oc1ccccc1/C=C/[N+](=O)[O-]` gave an IC50 [1] of 2700 nM.
Compound `CCOC(=O)C(C)(C)Oc1ccc(Br)c(/C=C/[N+](=O)[O-])c1` has an IC50 [1] of 790 nM.
`O=C(O)/C=C/C(=O)O` gave an inhibition [2] of 9.5%.
With `S=C=NCc1ccccc1` the inhibition [2] was 4.1%.
With `CCOC(=O)C(C)(C)Oc1ccc(F)cc1/C=C/[N+](=O)[O-]` the IC50 [1] was 7000 nM.
